# Data taken from ChEMBL document CHEMBL2346534, “Design, synthesis and in vitro anti-proliferative activity of 4,6-quinazolinediamines as potent EGFR-TK inhibitors” (Eur J Med Chem, 2013).
# Columns and labels:
# Assay type in all cases: functional
# [1] = tested on: SN12C; assay: Cytotoxicity against human SN12C cells after 48 hrs by SRB assay
# Procedure, shortened: (§1)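 NCI 60-panel five-dose screen. Cells in RPMI 1640 with 5% FBS and 2 mM L-glutamine are plated at 5000–40,000 cells/well by doubling time and preincubated 24 h at 37 °C in 5% CO2. Drug in DMSO is tested at 0.01, 0.1, 1, 10 and 100 μM for 48 h. Cells are TCA-fixed, stained with SRB and read at 515 nm. GI50 is the concentration giving 50% reduction in net protein increase relative to time-zero and control plates.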
# [2] = tested on: SK-MEL-28; assay: Cytotoxicity against human SK-MEL-28 cells after 48 hrs by SRB assay; conditions: SK-MEL-28, 48 h; procedure, shortened: as §1
# [3] = tested on: Malme-3M; assay: Cytotoxicity against human MALME-3M cells after 48 hrs by SRB assay
# Procedure, shortened: (§2)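 NCI 60-panel five-dose screen. Cells in RPMI 1640 with 5% FBS and 2 mM L-glutamine, plated at 5000–40,000 cells/well by doubling time, preincubated 24 h at 37 °C/5% CO2. Drug from DMSO stock added at 0.01, 0.1, 1, 10 and 100 µM, then 48 h. TCA fixation, SRB stain, absorbance at 515 nm, time-zero plates included. GI50 = 50% reduction in net protein increase versus control.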
# [4] = tested on: SNB-75; assay: Cytotoxicity against human SNB75 cells after 48 hrs by SRB assay; conditions: SNB-75, 48 h; procedure, shortened: as §1
# [5] = tested on: HCT-116; assay: Cytotoxicity against human HCT116 cells after 48 hrs by SRB assay; conditions: HCT-116, 48 h; procedure, shortened: as §2
# [6] = tested on: NCI-H322M; assay: Cytotoxicity against human NCI-H322M cells after 48 hrs by SRB assay; procedure, shortened: as §1
# [7] = read-out: LC50 (the source's name)
smiles,measurement,setting,value
NC(=O)Nc1ccc2ncnc(Nc3ccc(Cl)cc3)c2c1,GI50,[1],11.1 µM
same,TGI,[1],50 µM
same,CC50,[1]; [7],> 100 µM
same,GI50,[2],26.7 µM
same,TGI,[2],> 100 µM
same,CC50,[2]; [7],> 100 µM
same,GI50,[3],22 µM
same,TGI,[3],60.7 µM
same,CC50,[3]; [7],> 100 µM
same,GI50,[4],3.36 µM
same,TGI,[4],47 µM
same,CC50,[4]; [7],> 100 µM
same,GI50,[5],24.9 µM
same,TGI,[5],> 100 µM
same,CC50,[5]; [7],> 100 µM
same,GI50,[6],0.36 µM
same,TGI,[6],6.64 µM
same,CC50,[6]; [7],> 100 µM
